From ChEMBL document CHEMBL1126734, “Synthesis of phosphocholine and quaternary amine ether lipids and evaluation of in vitro antineoplastic activity” (1993)

Experiments:
[1] = tested on: HL-60; assay: Standard thymidine incorporation assay (TdR) was carried out for 48 hr and involved a 24-h pulse of [3H]- thymidine (n=5) and ID50 value was evaluated; type: functional; conditions: Homo sapiens, read-out: ID50 (the source's name)
Method in brief: (§1)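 HL-60 human promyelocytic leukemia cells in RPMI 1640 with 10% heat-inactivated FBS, 37 °C, 5% CO2. Log-phase cells seeded at 5 × 10^4/well with inhibitor dilutions from ethanol stocks (1 or 10 mg/mL). At 24 h, pulsed with 1.0 μCi [methyl-3H]thymidine (6.7 Ci/mmol) for a further 24 h. Harvested onto glass fiber filters and counted by liquid scintillation as % of control. Quadruplicate determinations. Values in μM.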

[2] = tested on: HL-60; assay: Trypan blue exclusion assay (TB) was carried out for 48 h and the in vitro ID50 value was evaluated in the HL-60 leukemic cell system (n=3); type: functional; conditions: Homo sapiens, HL-60, 48 h; read-out: ID50 (the source's name)
Method in brief: (§2)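 HL-60 human promyelocytic leukemia cells were grown in suspension in RPMI 1640 with 10% heat-inactivated FBS, penicillin/streptomycin, 2 mM L-glutamine and 0.22% NaHCO3 at 37 °C under 5% CO2. Cells at 5 × 10^5/mL were exposed to various inhibitor concentrations diluted from ethanol stocks into medium for 48 h. Trypan blue in PBS was then added and viable cells were counted by hemocytometer. Triplicate determinations; values in μM.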

[3] = tested on: HL-60; assay: Standard thymidine incorporation assay (TdR) was carried out for 48 hr with an 8 hr pulse of [3H]- thymidine (TdR8) (n=6) and ID50 value was evaluated; type: functional; conditions: Homo sapiens, read-out: ID50 (the source's name)
Method in brief: (§3)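 HL-60 leukemia suspension cultures grown in RPMI 1640/10% FBS at 37 °C, 5% CO2. Cells seeded at 5 × 10^4/well with inhibitors diluted from ethanol stocks. 48-h exposure, with 1.0 μCi [methyl-3H]thymidine (6.7 Ci/mmol) added for the last 8 h. Filter-harvested cells counted by liquid scintillation, uptake expressed as percent of control. Quadruplicate determinations. Results in μM.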

[4] = tested on: HL-60; assay: Standard thymidine incorporation assay (TdR) was carried out for 48 hr and involved a 24-h pulse of [3H]- thymidine (n=1) and ID50 value was evaluated; type: functional; conditions: Homo sapiens, read-out: ID50 (the source's name); method in brief: as §1
[5] = tested on: HL-60; assay: Trypan blue exclusion assay (TB) was carried out for 48 hr and the in vitro ID50 value was evaluated in the HL-60 leukemic cell system (n=1); type: functional, Homo sapiens; conditions: read-out: ID50 (the source's name); method in brief: as §2
[6] = tested on: HL-60; assay: Standard thymidine incorporation assay (TdR) was carried out for 48 hr with an 8 hr pulse of [3H]- thymidine (TdR8) (n=3) and ID50 value was evaluated; type: functional; conditions: Homo sapiens, read-out: ID50 (the source's name); method in brief: as §3
[7] = tested on: HL-60; assay: Trypan blue exclusion assay (TB) was carried out for 48 hr and the in vitro ID50 value was evaluated in the HL-60 leukemic cell system (n=4); type: functional; conditions: Homo sapiens, HL-60, 48 h; read-out: ID50 (the source's name); method in brief: as §2
[8] = tested on: HL-60; assay: Standard thymidine incorporation assay (TdR) was carried out for 48 hr and involved a 24-h pulse of [3H]- thymidine (n=2) and ID50 value was evaluated; type: functional; conditions: Homo sapiens, read-out: ID50 (the source's name); method in brief: as §1
[9] = tested on: HL-60; assay: Trypan blue exclusion assay (TB) was carried out for 48 hr and the in vitro ID50 value was evaluated in the HL-60 leukemic cell system (n=2); type: functional; conditions: Homo sapiens, HL-60, 48 h; read-out: ID50 (the source's name); method in brief: as §2
[10] = tested on: HL-60; assay: Standard thymidine incorporation assay (TdR) was carried out for 48 hr with an 8 hr pulse of [3H]- thymidine (TdR8) (n=4) and ID50 value was evaluated; type: functional; conditions: Homo sapiens, read-out: ID50 (the source's name); method in brief: as §3
[11] = tested on: HL-60; assay: Standard thymidine incorporation assay (TdR) was carried out for 48 hr and involved a 24-h pulse of [3H]- thymidine (n=3) and ID50 value was evaluated; type: functional; conditions: Homo sapiens, read-out: ID50 (the source's name); method in brief: as §1
[12] = tested on: HL-60; assay: Standard thymidine incorporation assay (TdR) was carried out for 48 h and involved a 24-h pulse of [3H]- thymidine (n=6) and ID50 value was evaluated; type: functional; conditions: Homo sapiens, read-out: ID50 (the source's name); method in brief: as §1
[13] = tested on: HL-60; assay: Standard thymidine incorporation assay (TdR) was carried out for 48 hr with an 8 hr pulse of [3H]- thymidine (TdR8) (n=7) and ID50 value was evaluated; type: functional; conditions: Homo sapiens, read-out: ID50 (the source's name); method in brief: as §3
[14] = tested on: HL-60; assay: Trypan blue exclusion assay (TB) was carried out for 48 hr and the in vitro ID50 value was evaluated in the HL-60 leukemic cell system (n=9); type: functional; conditions: Homo sapiens, HL-60, 48 h; read-out: ID50 (the source's name); method in brief: as §2
[15] = tested on: HL-60; assay: Standard thymidine incorporation assay (TdR) was carried out for 48 hr with an 8 hr pulse of [3H]- thymidine (TdR8) (n=1) and ID50 value was evaluated; type: functional; conditions: Homo sapiens, read-out: ID50 (the source's name); method in brief: as §3
[16] = tested on: HL-60; assay: Standard thymidine incorporation assay (TdR) was carried out for 48 hr with an 8 hr pulse of [3H]- thymidine (TdR8) (n=5) and ID50 value was evaluated; type: functional; conditions: Homo sapiens, read-out: ID50 (the source's name); method in brief: as §3
[17] = tested on: HL-60; assay: Standard thymidine incorporation assay (TdR) was carried out for 48 hr and involved a 24-h pulse of [3H]- thymidine (n=21) and ID50 value was evaluated; type: functional; conditions: Homo sapiens, read-out: ID50 (the source's name); method in brief: as §1
[18] = tested on: HL-60; assay: Standard thymidine incorporation assay (TdR) was carried out for 48 hr with an 8 hr pulse of [3H]- thymidine (TdR8) (n=16) and ID50 value was evaluated; type: functional; conditions: Homo sapiens, read-out: ID50 (the source's name); method in brief: as §3
[19] = tested on: HL-60; assay: Trypan blue exclusion assay (TB) was carried out for 48 hr and the in vitro ID50 value was evaluated in the HL-60 leukemic cell system (n=33); type: functional; conditions: Homo sapiens, HL-60, 48 h; read-out: ID50 (the source's name); method in brief: as §2

## CCCCCCCCCCCCCCCCSCC(C[N+](C)(C)CC(O)CO)OC (stereo not drawn)
[1]
  IC50: 3.05 µM
[2]
  IC50: 3.62 µM
[3]
  IC50: 1.9 µM

## CCCCCCCCCCCCCCCCSCCOP(=O)([O-])OCC[N+](C)(C)C
[4]
  IC50: 5.16 µM
[5]; Homo sapiens, HL-60, 48 h
  IC50: 4.15 µM

## CCCCCCCCCCCCCCCCSCC(C[N+](C)(C)CCO)OC (stereo not drawn)
[1]
  IC50: 4.34 µM
[6]
  IC50: 3.37 µM
[7]
  IC50: 3.86 µM

## CCCCCCCCCCCCCCCCOCC(COP(=O)(O)OCCNC(C)C)OCC (stereo not drawn)
[5]; Homo sapiens, HL-60, 48 h
  IC50: 4.7 µM

## CCCCCCCCCCCCCCCCCC(=O)NCCOP(=O)([O-])OCC[N+](C)(C)C
[8]
  IC50: 7.02 µM
[9]
  IC50: 4.56 µM
[10]
  IC50: 5.73 µM

## CCCCCCCCCCCCCCCCOCC(COP(=O)([O-])OCC[n+]1ccccc1)OCC (stereo not drawn)
[11]
  IC50: 2.56 µM
[5]; Homo sapiens, HL-60, 48 h
  IC50: 2.64 µM

## CCCCCCCCCCCCCCCCCCSCC(C[N+](C)(C)CCCO)OC (stereo not drawn)
[12]
  IC50: 3.51 µM
[13]
  IC50: 2.46 µM
[14]
  IC50: 2.93 µM

## CCCCCCCCCCCCCCCCCCCC(=O)NCC(COP(=O)([O-])OCC[N+](C)(C)C)OCC (stereo not drawn)
[8]
  IC50: 3.39 µM
[10]
  IC50: 2.71 µM
[2]
  IC50: 3.17 µM

## CCCCCCCCCCCCCCCCOCC(COCCCC[N+](C)(C)CCCO)OC (stereo not drawn)
[8]
  IC50: 1.98 µM
[10]
  IC50: 1.21 µM
[2]
  IC50: 1.83 µM

## CCCCCCCCCCCCSCC(C[N+](C)(C)C)OC (stereo not drawn)
[4]
  IC50: 2.26 µM

## CCCCCCCCCCCCCCCCSCC(C[N+]1(C)CCCC1)OCC (stereo not drawn)
[4]
  IC50: 2.09 µM
[15]
  IC50: 1.9 µM

## CCCCCCCCCCCCCCCCCC(=O)N(C)CC(COP(=O)([O-])OCC[N+](C)(C)C)OC (stereo not drawn)
[8]
  IC50: 4.02 µM
[10]
  IC50: 3.44 µM
[2]
  IC50: 3.97 µM

## CCCCCCCCCCCCCCCCCCSCC(C)(COP(=O)([O-])OCC[N+](C)(C)C)OCC (stereo not drawn)
[9]
  IC50: 3.83 µM

## CCCCCCCCCCCCCCCCCC(=O)NCCCOP(=O)([O-])OCC[n+]1ccccc1
[11]
  IC50: 4.33 µM
[2]
  IC50: 4.16 µM

## CCCCCCCCCCCCCCC(CSCC(COP(=O)([O-])OCC[N+](C)(C)C)OCC)OC (stereo not drawn)
[8]
  IC50: 2.47 µM
[2]
  IC50: 3.39 µM

## CCCCCCCCCCCCCCCCCC(=O)NCCCOP(=O)([O-])OCC[N+](C)(C)C
[11]
  IC50: 6.08 µM
[2]
  IC50: 5.48 µM

## CCCCCCCCCCCCCCCCOCC(COP(=O)([O-])OCC[N+](C)(C)C)(OC)OC
[5]; Homo sapiens, HL-60, 48 h
  IC50: 3.38 µM

## CCCCCCC(=O)CCCCCCCCCOCC(COP(=O)([O-])OCC[N+](C)(C)C)OCC (stereo not drawn)
[8]
  IC50: 21.9 µM
[9]
  IC50: 13 µM

## CCCCCCCCCCCCCCCCCCOCC(COP(=O)([O-])OCC[N+](C)(C)Cc1ccccc1)OCC (stereo not drawn)
[5]; Homo sapiens, HL-60, 48 h
  IC50: 3.65 µM

## CCCCCCCCCCCCCCCCSCC(COP(=O)([O-])OCC[N+](C)(C)C)OCCC (stereo not drawn)
[8]
  IC50: 2.19 µM
[2]
  IC50: 2.73 µM

## CCCCCCCCCCCCCCCCCC(=O)NCC(COP(=O)([O-])OCC[N+](C)(C)C)OCC (stereo not drawn)
[1]
  IC50: 3.3 µM
[7]
  IC50: 1.64 µM

## CCCCCCCCCCCCCCCCSCC(C[N+](C)(C)CCO)OCCCCCC (stereo not drawn)
[4]
  IC50: 7.15 µM

## CCCCCCCCCCCCCCCCSCC(COP(=O)(O)OCC[N+](CC)(CC)CC)OCC (stereo not drawn)
[5]; Homo sapiens, HL-60, 48 h
  IC50: 3.31 µM

## CCCCCCCCCCCCCCCCSCC(C[n+]1ccsc1)OC (stereo not drawn)
[8]
  IC50: 7.17 µM
[5]; Homo sapiens, HL-60, 48 h
  IC50: 8.75 µM

## CCCCCCCCCCCCCCCCSCC[n+]1ccccc1
[4]
  IC50: 2.28 µM

## CCCCCCCCCCCCCCCCSCC[N+](C)(C)CCO
[4]
  IC50: 3.95 µM

## CCCCCCCCCCCCCCCCCCOCC(C[N+]1(C)CCC(O)CC1)OCC (stereo not drawn)
[8]
  IC50: 4.3 µM

## CCCCCCCCOCC(C[N+](C)(C)C)OC (stereo not drawn)
[6]
  IC50: 27 µM
[2]
  IC50: 21.2 µM

## CCCCCCCCCCCCCCCCOCC(C[S+](C)CCO)OC (stereo not drawn)
[11]
  IC50: 2.01 µM
[16]
  IC50: 2.03 µM
[2]
  IC50: 2.49 µM

## CCCCCCCCCCCCCCCCSCCC[N+]1(C)CCC(O)C1 (stereo not drawn)
[4]
  IC50: 3.77 µM

## CCCCCCCCCCCCCCCCSCC(COC)C[N+](C)(C)CCCO (stereo not drawn)
[4]
  IC50: 3.46 µM

## CCCCCCCCCCCCCCCCOCC(CSCC[N+](C)(C)C)OC (stereo not drawn)
[8]
  IC50: 2.4 µM
[10]
  IC50: 1.85 µM
[2]
  IC50: 2.23 µM

## CCCCCCCCCCCCCCCCCC(=O)NCC(COP(=O)([O-])OCC[N+](C)(C)C)OCCCCCCCCCCCCCC (stereo not drawn)
[11]
  IC50: > 100 µM

## CCCCCCCCCCCCCCCCOCC(C[n+]1cccc(CO)c1)OC (stereo not drawn)
[8]
  IC50: 1.68 µM
[7]
  IC50: 1.07 µM
[10]
  IC50: 0.85 µM

## CCCCCCCCCCCCCCCCCCOCC(C[N+]1(C)CCOCC1)OCC (stereo not drawn)
[8]
  IC50: 3.92 µM
[5]; Homo sapiens, HL-60, 48 h
  IC50: 2.92 µM

## CCCCCCCCCCCCCCCCSCC(COC)C[N+](C)(C)C (stereo not drawn)
[4]
  IC50: 3.52 µM

## CCCCCCCCCCCCCCCCSCC(C[N+](C)(C)C)OCCCCC (stereo not drawn)
[4]
  IC50: 4.97 µM
[15]
  IC50: 5.02 µM
[5]; Homo sapiens, HL-60, 48 h
  IC50: 6.14 µM

## CCCCCCCCCCCCCCCCSCC(COP(=O)([O-])OCC[N+](C)(C)C)OCC (stereo in doubt; 2)
[6]
  IC50: 3.11 µM
[11]
  IC50: 2.19 µM
[5]
  IC50: 2.25 µM

## CCCCCCCCCCCCCCCCSCC(COP(=O)([O-])OCC[N+](C)(C)C)OCC (stereo in doubt; 5)
[5]
  IC50: 6.75 µM

## CCCCCCCCCCCCCCCCCCOCC(COP(=O)([O-])OCC[N+](C)(C)C)OC (stereo not drawn) [EDELFOSINE]
[17]
  IC50: 2.38 µM
[18]
  IC50: 2.41 µM
[19]
  IC50: 2.48 µM
